Several values for one entry are separate records, joined by “and”; a condition that tells them apart may be missing. Equal entries are not always repeated.
Columns and labels:
[1] = species: Mus musculus; assay: Food intake in db/db Mice expressed as gram/mouse/day and the observation made is after 48 hr.; assay type: functional
Procedure, shortened: (§1)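 Male C57BL/Ks-db/db mice, 8-9 weeks old, housed 4/cage at 22 °C with chow and water ad libitum. Mice with tail-vein plasma glucose of 350-600 mg/dL were grouped at eight per group with matched mean glucose. Oral gavage once daily for 1 or 2 days at 30 or 100 mg/kg, with vehicle control. Body weight and cage food consumption measured after 24-27 h.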

[2] = tested on: Mus musculus; assay: Mean body weight expressed as grams/mouse at 0hrs, when given at 100 mg/kg; assay type: functional; procedure, shortened: as §1
[3] = tested on: Mus musculus; assay: Mean body weight expressed as grams/mouse at 24hrs, when given at 100 mg/kg; assay type: functional; procedure, shortened: as §1
[4] = tested on: Mus musculus; assay: In vivo plasma glucose lowering in db/db mice, given at 100 mg/kg in mouse, after 3 hr
[5] = tested on: Mus musculus; assay: In vivo plasma glucose lowering in db/db mice, given at 100 mg/kg in mouse, after 24 hr
[6] = tested on: Mus musculus; assay: Food intake in C57BL/ks Mice expressed as gram/mouse/day and the observation made at 0 -24 Hrs, when administered at a dose of 30 mg/kg; assay type: functional
Procedure, shortened: (§2)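 Lean C57BL/ks mice dosed at 30 mg/kg/day, with vehicle control, n = 8. Plasma glucose measured predose and on day 3. Body weight recorded at 0, 24 and 48 h; food intake per mouse per day over 0-24 and 24-48 h. Vehicle comparison by Student's t-test.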

[7] = tested on: Mus musculus; assay: Food intake in C57BL/ks Mice expressed as gram/mouse/day and the observation made at 24-48 Hrs, when administered at a dose of 30 mg/kg; assay type: functional; procedure, shortened: as §2
[8] = tested on: Mus musculus; assay: Food intake in db/db Mice expressed as gram/mouse/day and the observation made at 0 - 24 Hrs, in db/db mice administered at a dose of 20 mg/kg; assay type: functional
[9] = tested on: Mus musculus; assay: Food intake in db/db Mice expressed as gram/mouse/day and the observation made at 0 - 24 Hrs, in db/db mice administered at a dose of 30 mg/kg; assay type: functional; procedure, shortened: as §1
[10] = tested on: Mus musculus; assay: Food intake in db/db Mice expressed as gram/mouse/day and the observation made at 24 - 48 Hrs, in db/db mice administered at a dose of 20 mg/kg; assay type: functional
[11] = tested on: Mus musculus; assay: Food intake in db/db Mice expressed as gram/mouse/day and the observation made at 24 - 48 Hrs, in db/db mice administered at a dose of 30 mg/kg; assay type: functional; procedure, shortened: as §1
[12] = species: Mus musculus; assay: Food intake in db/db Mice expressed as gram/mouse/day and the observed after 48 hr.; assay type: functional; procedure, shortened: as §1
[13] = tested on: Mus musculus; assay: Mean body weight expressed as grams/mouse (C57BL/ks) at 48hrs, when given at 30 mg/kg; assay type: functional; procedure, shortened: as §2
[14] = tested on: Mus musculus; assay: Compound was evaluated for the in vivo effects on plasma glucose concentrations in db/db mice administered at a dose of 20 mg/kg mean body weight expressed as grams/mouse at 0 hr; assay type: functional
[15] = tested on: Mus musculus; assay: Compound was evaluated for the in vivo effects on plasma glucose concentrations in db/db mice administered at a dose of 20 mg/kg mean body weight expressed as grams/mouse at 24 hr; assay type: functional
[16] = tested on: Mus musculus; assay: Compound was evaluated for the in vivo effects on plasma glucose concentrations in db/db mice administered at a dose of 30 mg/kg mean body weight expressed as grams/mouse at 0 hr; assay type: functional; procedure, shortened: as §1
[17] = tested on: Mus musculus; assay: Compound was evaluated for the in vivo effects on plasma glucose concentrations in db/db mice administered at a dose of 30 mg/kg mean body weight expressed as grams/mouse at 24 hr; assay type: functional; procedure, shortened: as §1
[18] = tested on: Mus musculus; assay: Mean body weight expressed as grams/mouse (C57BL/ks) at 0hrs, when given at 30 mg/kg; assay type: functional; procedure, shortened: as §2
[19] = tested on: Mus musculus; assay: Mean body weight expressed as grams/mouse (C57BL/ks) at 24hrs, when given at 30 mg/kg; assay type: functional; procedure, shortened: as §2
[20] = tested on: Mus musculus; assay: Effect when given at 30 mg/kg in (C57BL/ks) mouse,Predose; assay type: functional; procedure, shortened: as §2
[21] = tested on: Mus musculus; assay: Effect when given at 30 mg/kg in (C57BL/ks) mouse, after day 3; assay type: functional; procedure, shortened: as §2
[22] = tested on: Mus musculus; assay: Effect when given at 30 mg/kg in (db/db)mice,3 days postdose; assay type: functional
Procedure, shortened: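 db/db mice, eight per group with matched initial glucose, dosed orally by gavage once daily with vehicle or 30 mg/kg. Tail-vein blood taken predose and 3 h postdosing. Plasma glucose measured colorimetrically by glucose oxidase assay. Groups compared with vehicle by ANOVA and Fisher's post-hoc test.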

[23] = tested on: Rattus norvegicus; assay: […] effect of drug administration on Body weight in Fructose fed STZ-treated rats, after 24 hr (Treatment group - Fructose/STZ + cryptoline HCl, 30 mg/kg); assay type: functional; details: in the assay text read “on day 3” for “after 24 hr”
Procedure, shortened: (§3)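 Male Sprague-Dawley rats, 8 weeks old, given STZ 55 mg/kg iv and a 60% fructose diet for 1 week. Rats with serum glucose of 250-350 mg/dL were sorted into matched groups (n = 14). Oral gavage once daily for 3 days with vehicle or 30 mg/kg in 2% DMSO, 10 mL/kg. Noninjected chow-fed vehicle controls (n = 19). Body weight and cage food consumption recorded daily.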

[24] = tested on: Rattus norvegicus; assay: […] effect of drug administration on Body weight in Fructose fed STZ-treated rats, pre dose ((Treatment group - Fructose/STZ + cryptoline HCl, 30 mg/kg); assay type: functional; procedure, shortened: as §3
[25] = tested on: Rattus norvegicus; assay: […] effect of drug administration on food consumption in Fructose fed STZ-treated rats (Treatment group - Fructose/STZ + cryptoline HCl, 30 mg/kg); assay type: functional; procedure, shortened: as §3

C[n+]1c2ccccc2cc2[nH]c3ccccc3c21.[I-] [CRYPTOLEPTINE IODIDE]
Food intake [1]: 1 g mouse-1 day-1 | Mean body weight [2]: 42.7 g mouse-1 | Mean body weight [3]: 41.9 g mouse-1 | Change of predose [4]: -11.5% | Change of predose [5]: -22.5%

Cn1c2ccccc2c2nc3ccccc3cc21
Food intake [1]: 4.4 g mouse-1 day-1 | Mean body weight [2]: 41.4 g mouse-1 | Mean body weight [3]: 42 g mouse-1 | Change of predose [4]: 15.3% | Change of predose [5]: 14.1%

C[n+]1c2ccccc2cc2[n-]c3ccccc3c21.Cl [CRYPTOLEPINE HYDROCHLORIDE]
Food intake [6]: 2.7 g mouse-1 day-1 | Food intake [7]: 2.3 g mouse-1 day-1 | Food intake [8]: 3.3 g mouse-1 day-1 | Food intake [9]: 2.4 g mouse-1 day-1 | Food intake [10]: 3.8 g mouse-1 day-1 | Food intake [11]: 2.4 g mouse-1 day-1 | Food intake [12]: 0.9 g mouse-1 day-1 | Mean body weight [13]: 22.7 g mouse-1 | Mean body weight [14]: 38 g mouse-1 and 37.4 g mouse-1 | Mean body weight [15]: 37.9 g mouse-1 | Mean body weight [16]: 37 g mouse-1 and 35.5 g mouse-1 | Mean body weight [17]: 36.9 g mouse-1 | Mean body weight [2]: 41 g mouse-1 | Mean body weight [3]: 39.8 g mouse-1 | Mean body weight [18]: 23.7 g mouse-1 | Mean body weight [19]: 23.3 g mouse-1 | Change of predose [20]: 184 mg/dL | Change of predose [21]: 171 mg/dL | Change of predose [22]: 358 mg/dL | Body weight [23]: 223 g | Body weight [24]: 201 g | Food intake [25]: 18 g/day | Change of predose [4]: -16.4% | Change of predose [5]: -43.1%

C[n+]1c2ccccc2cc2[n-]c3ccccc3c21 [CRYPTOLEPINE]
Food intake [1]: 1 g mouse-1 day-1 | Mean body weight [2]: 39.4 g mouse-1 | Mean body weight [3]: 38.7 g mouse-1 | Change of predose [4]: -19.7% | Change of predose [5]: -30%

— ChEMBL document CHEMBL1131567, “Ethnobotanical-directed discovery of the antihyperglycemic properties of cryptolepine: its isolation from Cryptolepis sanguinolenta, synthesis, and in vitro and in vivo activities” (1998)
